Assay results as given in ChEMBL document CHEMBL1142096, “Reduced susceptibility of Haemophilus influenzae to the peptide deformylase inhibitor LBM415 can result from target protein overexpression due to amplified chromosomal def gene copy number” (2007).
Values after ≈ are worked out from the molar mass of the structure shown.

How the values were obtained:
Format in all cases: functional
[1] = tested on: Haemophilus influenzae; experiment: Antimicrobial activity against Haemophilus influenzae NB65044 by broth microdilution method
Method in brief: (§1)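 MIC by CLSI broth microdilution, twofold serial dilutions in HTM broth.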

[2] = tested on: Haemophilus influenzae; experiment: Antimicrobial activity against Haemophilus influenzae CDS01 mutant with acrB insertional inactivation by broth microdilution method; method in brief: as §1
[3] = tested on: Haemophilus influenzae; experiment: Antimicrobial activity against Haemophilus influenzae CDS23 mutant overexpressing Def by broth microdilution method; method in brief: as §1
[4] = tested on: Haemophilus influenzae; experiment: Antimicrobial activity against Haemophilus influenzae CDS40 mutant with acrB insertional inactivation by broth microdilution method; method in brief: as §1

**Q.** Which MIC [1] does the source give for `CN(C)[C@@H]1C(O)=C(C(N)=O)C(=O)[C@@]2(O)C(O)=C3C(=O)c4c(O)cccc4[C@@](C)(O)[C@H]3C[C@@H]12` [TETRACYCLINE] here?
**A.** 0.5 µg/mL (≈ 1.13 µM)

**Q.** What about the MIC [2] of the same compound?
**A.** 0.5 µg/mL (≈ 1.13 µM)

**Q.** What about the MIC [3] of the same compound?
**A.** 0.5 µg/mL (≈ 1.13 µM)

**Q.** And the MIC [4]?
**A.** 0.5 µg/mL (≈ 1.13 µM)

**Q.** How did the MIC [1] turn out when `CCCC[C@H](CN(O)C=O)C(=O)N1CCC[C@H]1C(=O)Nc1ccc(F)c[n+]1[O-]` was run?
**A.** 4 µg/mL (≈ 10.1 µM)

**Q.** And the MIC [2]?
**A.** 0.25 µg/mL (≈ 0.631 µM)

**Q.** What about the MIC [3] of the same compound?
**A.** 64 µg/mL (≈ 161 µM)

**Q.** What about the MIC [4] of the same compound?
**A.** 4 µg/mL (≈ 10.1 µM)

**Q.** For `CCC[C@@H]1C[C@@H](C(=O)N[C@@H]([C@H]2O[C@H](SC)[C@H](O)[C@@H](O)[C@H]2O)[C@H](C)Cl)N(C)C1` [CLINDAMYCIN], which MIC [1] is on record?
**A.** 8 µg/mL (≈ 18.8 µM)

**Q.** And the MIC [2]?
**A.** 0.5 µg/mL (≈ 1.18 µM)

**Q.** What about the MIC [3] of the same compound?
**A.** 4 µg/mL (≈ 9.41 µM)

**Q.** What about the MIC [4] of the same compound?
**A.** 0.5 µg/mL (≈ 1.18 µM)
